Measured values published in publication PMC7750258 (Progress in neuro-psychopharmacology & biological psychiatry, 2020).
Read-outs that look alike come from different tables or passages of the source.

What was measured:
ICR mice [1] = experiment: Cannabinoid tetrad: rectal temperature; assay type: in vivo; conditions: for effect on body temperature: ICR mice of both sexes; for Body Temperature ED50 (± SEM): i.p., n=6, maximal effect −6°C
Outline: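 Adult drug-naïve ICR mice of both sexes (n=6 per sex per dose) received vehicle or test compound. Baseline rectal temperature was taken before injection. Temperature was re-measured immediately after a 10 min locomotor session that began 30 min post-injection. […] It came from least-squares linear regression on the linear part of the dose-effect curve against log10 dose.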

ICR mice [2] = experiment: Cannabinoid tetrad: ring immobility; assay type: in vivo; conditions: for effect on ring immobility: ICR mice of both sexes; for Ring Immobility ED50 (± SEM): i.p., n=6, maximal effect 100% immobility
Outline: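 Drug-naïve adult ICR mice, males and females (n=6 per sex per dose), were dosed with vehicle or test compound. At 50 min post-injection each mouse was placed on an elevated ring. Time spent immobile over 5 min was divided by 300 s and multiplied by 100 to give percent immobility.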

ICR mice [3] = experiment: Cannabinoid tetrad: locomotor activity; assay type: in vivo; conditions: female and male ICR mice, i.p., 10 min session 30 min after injection
C57BL/6J mice = experiment: THC drug discrimination in mice; assay type: in vivo; conditions: for ED50 (± SEM), THC drug discrimination: compound alone, i.p. 30 min pre-session; for substitution for the THC training dose: mice of both sexes
rats = conditions: ref Tseng and Craft (2001); cited from earlier work
CB1 receptor [4] = target: T1, CB1 receptor (Mus musculus, UniProt P47746); experiment: [3H]CP55,940 displacement binding in mouse cerebellar membranes; design: species or system ICR mice; conditions: read-out: CB1 Binding Affinity (Ki in nM), cerebellum, N = 4 / value
T1 sequence (P47746 whole entry): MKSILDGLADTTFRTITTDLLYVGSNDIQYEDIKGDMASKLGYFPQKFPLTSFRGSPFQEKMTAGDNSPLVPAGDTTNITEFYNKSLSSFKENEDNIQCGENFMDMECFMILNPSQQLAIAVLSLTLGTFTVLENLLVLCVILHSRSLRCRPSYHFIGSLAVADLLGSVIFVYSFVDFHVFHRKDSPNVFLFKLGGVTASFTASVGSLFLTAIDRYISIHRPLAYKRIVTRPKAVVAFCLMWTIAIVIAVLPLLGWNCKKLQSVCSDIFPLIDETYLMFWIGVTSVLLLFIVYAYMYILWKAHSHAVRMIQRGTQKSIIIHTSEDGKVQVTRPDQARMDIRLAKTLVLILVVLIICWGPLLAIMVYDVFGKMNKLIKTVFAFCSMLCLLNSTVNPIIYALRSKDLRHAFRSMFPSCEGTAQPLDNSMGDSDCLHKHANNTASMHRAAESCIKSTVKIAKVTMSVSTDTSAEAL

CB1 receptor [5] = target: T1, CB1 receptor; experiment: Agonist-stimulated [35S]GTPγS binding in mouse cerebellar membranes; assay type: biochemical, ICR mice; conditions: mouse cerebellum, both sexes
CB1 receptor [6] = target: CB1 receptor (Rattus norvegicus, UniProt P20272); experiment: Agonist-stimulated [35S]GTPγS binding in rat cerebellar membranes; assay type: biochemical, Sprague-Dawley rats; conditions: rat cerebellum, both sexes
Chain of CB1 receptor (Rattus norvegicus, UniProt P20272) (P20272 whole entry): as the sequence (P47746 whole entry) above, with D95E counted along it

Sprague-Dawley rats = experiment: THC drug discrimination in rats; assay type: in vivo
[7] = ref Huestis, 2007; Mazur et al., 2009; cited from earlier work

## 11-OH-Δ^9-tetrahydrocannabinol [11-OH-THC]
ICR mice [1]
  effect on body temperature: decreases in body temperature
ICR mice [1]; ICR mice, range across sexes
  greater potency than THC, hypothermia: 7- to 31 fold
ICR mice [1]; female ICR mice
  Body Temperature ED50 (± SEM): 0.19 (0.006–6.1)
ICR mice [1]; male ICR mice
  Body Temperature ED50 (± SEM): 0.70 (0.22–2.26)
ICR mice [2]
  effect on ring immobility: clear and significant dose-dependent increases in ring immobility
ICR mice [2]; ICR mice, range across sexes
  greater potency than THC, catalepsy: 7- to 15 fold
ICR mice [2]; female ICR mice
  Ring Immobility ED50 (± SEM): 0.16 (out of range)
ICR mice [2]; male ICR mice
  Ring Immobility ED50 (± SEM): 0.57 (0.07–4.57)
ICR mice [3]
  effect on locomotor activity: Neither drug significantly decreased locomotor activity
C57BL/6J mice; C57Bl/6J mice, range across sexes
  greater potency than THC in THC drug discrimination: 7- to 9 fold
C57BL/6J mice; female mice
  more potent than THC in THC drug discrimination: 7 fold
C57BL/6J mice; female mice, subset n=8
  response rate compared to vehicle: but not in females
  ED50 (± SEM), THC drug discrimination: 0.28 mg/kg
C57BL/6J mice; male mice
  more potent than THC in THC drug discrimination: 9 fold
C57BL/6J mice; male mice, subset n=8
  response rate compared to vehicle: significantly decreased by 3 mg/kg 11-OH-THC
  ED50 (± SEM), THC drug discrimination: 0.24 mg/kg
C57BL/6J mice
  substitution for the THC training dose: dose-dependently substituted for THC
rats
  potency in female vs male rats: about twice as potent in female than male rats

## CCCCCCC(C)(C)c1ccc([C@@H]2C[C@H](O)CC[C@H]2CCCO)c(O)c1 [CP55,940]
CB1 receptor [4]; female mice
  Ki: 0.48 nM
CB1 receptor [4]; male mice
  Ki: 0.56 nM

## CCCCCc1cc(O)c2c(c1)OC(C)(C)[C@@H]1CCC(C)=C[C@@H]21 [THC, Δ^9-tetrahydrocanabinol]
CB1 receptor [5]
  functional character in [35S]GTPγS assay: partial agonists
CB1 receptor [6]
  functional character in [35S]GTPγS assay: partial agonists
ICR mice [1]
  effect on body temperature: decreases in body temperature
ICR mice [2]
  effect on ring immobility: clear and significant dose-dependent increases in ring immobility
ICR mice [3]
  effect on locomotor activity: Neither drug significantly decreased locomotor activity
C57BL/6J mice; all mice (15 female, 20 male), first and second THC dose-effect curves
  response rate compared to vehicle: significantly increased overall responding across both sexes at doses of 3 and 5.6 mg/kg during the first test and over a dose range of 3–10 mg/kg during the second test
C57BL/6J mice; female mice, subset n=8
  response rate compared to vehicle: but not in females
C57BL/6J mice; male mice, subset n=8
  response rate compared to vehicle: significantly decreased by 30 mg/kg THC
C57BL/6J mice
  substitution for the THC training dose: dose-dependently substituted for the 5.6 mg/kg training dose
Sprague-Dawley rats; THC drug discrimination
  more potent in female than in male rats: 2.8 fold
Sprague-Dawley rats; rats of both sexes
  substitution for the THC training dose: dose-dependently substituted for the 1.7 mg/kg training dose in both sexes
Sprague-Dawley rats; rats, both sexes
  response rate compared to vehicle: 3 mg/kg THC significantly decreased overall responding across both sexes

## CCCCCc1cc(O)c2c(c1)OC(C)(C)[C@@H]1CCC(C(=O)O)=C[C@@H]21 [THC-COOH, 11-nor-9-carboxy-Δ^9-tetrahydrocannabinol]
[7]
  cannabimimetic effects: lacks cannabimimetic effects

## Cc1c(C(=O)NN2CCCCC2)nn(-c2ccc(Cl)cc2Cl)c1-c1ccc(Cl)cc1 [rimonabant, 5-(4-chlorophenyl)-1-(2,4-dichlorophenyl)-4-methyl-N-(piperidin-1-yl)-1H-pyrazole-3-carboxamide]
C57BL/6J mice; 1 mg/kg antagonist i.p. 10 min before THC, both sexes
  rightward shift of THC dose-effect curve: ~ 7 fold
C57BL/6J mice; 1 mg/kg rimonabant or 3 mg/kg SR144528 i.p. 10 min prior, n=8/sex
  effect of antagonist on substitution by 1 mg/kg 11-OH-THC: blocked maximal substitution produced by 1 mg/kg 11-OH-THC
C57BL/6J mice; male mice, subset n=8
  response rate compared to vehicle: significantly suppressed compared to vehicle alone treatment
